Shown is part of a subset that was picked to be rich in hits.
H69AR inhibit: growth inhibitors of human H69AR lung tumor cells | AID 598 | H69AR lung tumor viability, ATP luminescence, 72 h; stronger effect = lower value | viability, % at 10 µM | 6% of 85,000 active;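 active = viability at or below 40%; inactive = viability above 40%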;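 also: multidrug resistant small cell line overexpressing MRP-1 efflux transporter; 100% = mean luminescence of untreated control wells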
HUVEC inhibit: inhibitors of human endothelial cell proliferation; HUVEC proliferation, CellTiter-Glo luminescence, 72 h; stronger effect = lower value; viability, % at 10 µM (by protocol); 1.1% of 86,000 active;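 active = viability at or below 30%; inactive = viability above 30%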;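 also: 100% = median luminescence of DMSO-only cell control wells on each plate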
HCT116 PTEN-null: PTEN-deleted cell growth suppression. AID 827. viability, % at 10 µM. 1.2% of 140,000 active. HCT116 PTEN-null viability, CellTiter-Glo, 60 h; stronger effect = lower value;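 active = viability at or below a set limit, 4 SD under the median of all tested compounds, cut at about 3.7% in these data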;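 also: PTEN knockout HCT116 line with beta catenin targeted HCT116 as companion control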
HCT116 bCat-KO: beta-catenin-lacking colon tumor cell growth suppression; HCT116 beta-catenin knockout viability, CellTiter-Glo, 60 h; stronger effect = lower value; AID 818; 1.5% of 140,000 active; viability, % at 10 µM;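 active = viability at or under a set limit, the compound median less 4 SD, cut at about 6% in these data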;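 also: 0% = Hyamine 1622 control at 20 µM and 100% = untreated cell control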
Fibroblast inh: blocks proliferation of human lung fibroblasts | LL 47 human lung fibroblast viability, ATP luminescence; stronger effect = lower value | viability, % at 10 µM | 1.1% of 85,000 active;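 active = viability at or below 50% in the single dose screen; inactive = viability above 50%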;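 also: compound exposure lasted 72 h before the ATP readout; 100% = median luminescence of untreated cell-only wells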
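Material: Human LL 47 lung fibroblast cells | Input: 1,150 cells/well | Buffer or medium: IMEM plus 15% FBS | Compound dosing: 0.1% DMSO in all compound wells | Times: Overnight cell rest, 72 h compound treatment at 37 °C | Signal: CellTiter-Glo luminescence measuring cellular ATP | Measure: % viability versus median cells-only luminescence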
Active calls of the source: *; . = not tested or not shown.

SMILES | H69AR inhibit | HUVEC inhibit | HCT116 PTEN-null | HCT116 bCat-KO | Fibroblast inh
COc1cc(CNCCc2ccc(F)cc2)ccc1OCc1ccc(Cl)nc1 | . | . | 15 | 15 | .
CCCn1c(SCC(=O)Nc2ccc3c(c2)OCCO3)nnc1-c1ccco1 | . | . | 85 | 87 | .
COC(=O)c1ccccc1NC1=C/C(=N\S(=O)(=O)c2cccs2)c2ccccc2C1=O | 23* | 4.0* | 1.7* | 1.8* | 5.7*
CCC1=Nc2cc(C(=O)NCCCOC(C)C)ccc2Sc2ccccc21 | 26* | 59 | 90 | 88 | 56
O=C(NCC1CCN(c2ccc(S(=O)(=O)N3CCOCC3)cc2)CC1)c1cccc(Cl)c1 | 49 | 81 | 78 | 76 | 96
N=c1oc2ccccc2cc1-c1nc(-c2ccc(Cl)cc2)cs1 | . | . | 74 | 80 | .
Oc1ccc(CNc2ccccc2F)c2cccnc12 | 28* | 94 | 13 | 16 | 74
COc1ccc(-c2cc(C(=O)Nc3c(Cl)cc(Cl)cc3Cl)c3ccccc3n2)cc1OC | . | . | 1.8* | 2.1* | .
O=C(COc1ccccc1)Nc1cccc(-c2nc3cc4ccccc4cc3[nH]2)c1 | . | . | 1.1* | 1.7* | .
COc1ccc(N/N=C(\C#N)C(N)=O)cc1 | . | . | 99 | 96 | .
COc1ccc(NC(=O)C2CC(=O)N(C)C(=Nc3ccc4c(c3)OCO4)S2)cc1 (stereo not drawn) | 30* | 72 | 49 | 71 | 88
O=C(NCc1ccc2c(c1)OCO2)C1CC(c2ccc(Cl)cc2)=NO1 (stereo not drawn) | 105 | 95 | 92 | 93 | 105
CCn1c(C2CC(=O)N(Cc3ccccc3)C2)nc2ccccc21 (stereo not drawn) | 85 | 90 | 103 | 100 | 92
Cc1oc2c(C)c3oc(=O)c4c(c3cc2c1C)CCC4 | 74 | 102 | 81 | 78 | 95
Clc1ccccc1-c1ccc(/C=N/n2cnnc2)o1 | 88 | 33 | 116 | 105 | 90
CN(C)CCCN(C(=O)CCc1ccccc1)c1nc2ccc(Cl)cc2s1 | . | . | 1.7* | 1.5* | .
Cc1c(C(=O)NCc2ccccc2)oc2ccc(S(=O)(=O)N3CCC4(CC3)OCCO4)cc12 | 73 | 84 | 66 | 76 | 91
COc1cc2c3nnc(-c4ccc(F)cc4)c-3cn(Cc3ccc(F)cc3)c2cc1OC | -0.4* | 2.6* | 0.8* | 0.7* | 10*
Cc1cc(C)nc(-n2nc(C)cc2NC(=O)CN2CCc3ccccc3C2)n1 | 6.4* | 82 | 2.7* | 5.1* | 83
Cc1ccc2nc(NNC(=O)c3ccc(S(=O)(=O)N4CCc5ccccc5C4)cc3)sc2c1 | . | . | 6 | 3.8* | .
CCCCCC/C(=N/O)c1ccccn1 | 25* | 28* | 4 | 4.2* | 61
O=C(N/N=C/c1cccs1)C1COc2ccccc2O1 (stereo not drawn) | 24* | 69 | 79 | 81 | 95
Cc1cccc(NC2=Nc3ccccc3N3C2=Nc2c(c(C)nn2-c2ccccc2)C3c2ccc(O)c(O)c2)c1 (stereo not drawn) | 1.1* | 41 | 1.1* | 2.3* | 45*
CN(C)c1ccc(N/C=C/C(=O)c2ccco2)cc1 | 65 | 72 | 59 | 62 | 107
COc1ccc(Cl)cc1NC(=O)C1CCCO1 (stereo not drawn) | 112 | 96 | 108 | 104 | 88
SMILES | H69AR inhibit | HUVEC inhibit | HCT116 PTEN-null | HCT116 bCat-KO | Fibroblast inh
COc1cc(CC(=O)N/N=C/c2ccc([N+](=O)[O-])cc2)c([N+](=O)[O-])cc1OC | . | . | 98 | 96 | .
O=c1[nH]c2ccc(Br)cc2c(-c2ccccc2)c1N1CCOCC1 | 68 | 90 | 81 | 81 | 82
Cc1cc(C)nc(SCC(=O)N/N=C\C(Br)=C\c2ccccc2)n1 | . | . | 66 | 62 | .
Cc1ccc(-c2nn(-c3ccccc3)cc2C=C2C(=O)CC(C)(C)CC2=O)cc1 | . | . | 13 | 20 | .
COc1cc(NC(=O)Nc2ccccc2)c(OC)cc1NC(=O)CN1CCCCC1 | 41 | 12* | 71 | 58 | 96
CCCc1nc(SCC(=O)N2CCCC2)c2ccccc2n1 | 38* | 82 | 70 | 79 | 93
CCCCN1C2=C(C(=O)CCC2)C(c2ccc(Cl)c(Cl)c2)C2=C1c1ccccc1C2=O (stereo not drawn) | . | . | 73 | 57 | .
Cc1ccc(-c2csc3ncnc(N4CCN(C(=O)c5ccccc5)CC4)c23)cc1 | 22* | 59 | 34 | 31 | 74
Cn1cc(C(=O)NC2CCCCCCC2)c(=O)c2cc(S(=O)(=O)N3CCCC3)ccc21 | 32* | 52 | 80 | 95 | 49*
COC(=O)/C(=C\Nc1ccc(Cl)c2ccccc12)c1ncc(C(F)(F)F)cc1Cl | 33* | 108 | 82 | 83 | 93
CCOC(=O)C1CCN(C(c2cc3ccc(C)cc3[nH]c2=O)c2nnnn2C2CCCCC2)CC1 (stereo not drawn) | 94 | 97 | 92 | 92 | 97
CCCCn1c(NC(=O)c2ccccc2)nc2ccccc21 | 14* | 70 | 12 | 17 | 48*
C=CCn1c(C)cc(C(=O)CSc2nnc(NCc3ccccc3)s2)c1C | 25* | 58 | 37 | 21 | 53
Cc1ccc(-c2onc3ccc(C=O)cc23)cc1 | 33* | 57 | 36 | 25 | 91
COC(=O)c1ccc(NC2(C#N)C(=O)Nc3ccccc32)cc1 (stereo not drawn) | 23* | 86 | 88 | 87 | 95
CCSC1=NC2(CCCCC2)Nc2sc3c(c21)CCCC3 | 2.2* | 78 | 84 | 82 | 89
COc1ccc(C2C3=C(Nc4ncnn42)c2ccccc2CCC3)cc1 (stereo not drawn) | 86 | 96 | 82 | 93 | 97
C=CCn1c(=NC(=O)CC)n(C)c2ccccc21 | . | . | 105 | 93 | .
O=C1/C(=C/c2cccnc2)CCC/C1=C\c1cccnc1 | . | . | 1.1* | 1.9* | .
c1ccc(Cn2nnc3c(N4CCOCC4)ncnc32)cc1 | . | . | 85 | 105 | .
Cc1ccc([N+](=O)[O-])cc1N=C(c1cccc(Br)c1)N1CCOCC1 | . | . | 80 | 79 | .
O=C(CC(SCCO)c1ccc(F)cc1)c1ccco1 (stereo not drawn) | . | . | 2.5* | 4.0* | .
CC(C)(OC1OC(CO)C(O)C(O)C1O)[C@H]1Oc2ccc3ccc(=O)oc3c2[C@H]1O (stereo partly drawn) | . | . | 100 | 97 | .
Cn1cccc1Cc1nnc(SCC(=O)Nc2nc3ccccc3s2)n1CCc1ccccc1 | 5.4* | 43 | 75 | 90 | 76
CS(=O)(=O)N(CCc1ccccc1)CC(=O)NCc1ccco1 | 98 | 95 | 94 | 85 | 98
SMILES | H69AR inhibit | HUVEC inhibit | HCT116 PTEN-null | HCT116 bCat-KO | Fibroblast inh
O=C(O)c1ccc(Cl)c(S(=O)(=O)NCc2ccco2)c1 | 91 | 106 | 102 | 99 | 98
CCCc1ccc(OCc2nc(-c3ccc(NC(=O)c4ccco4)cc3)no2)cc1 | 9.2* | 51 | 10 | 11 | 51
CSc1ccc(/C=C/C(=O)c2ccc(NC(C)=O)cc2)cc1 | . | . | 105 | 95 | .
CC(NC(=O)/C=C/c1ccc(Br)cc1)c1ccc(Cl)cc1 (stereo not drawn) | . | . | 92 | 92 | .
CC(C)Oc1cccc(C(=O)NC(=S)Nc2ccccc2)c1 | . | . | 92 | 92 | .
CN1C/C(=C/c2cccnc2)C(=O)/C(=C/c2cccnc2)C1 | . | . | 2.1* | 2.1* | .
Cc1ccc2c(c1)cc(CN(Cc1cccs1)C(=O)c1ccco1)c1nnnn12 | 57 | 79 | 75 | 82 | 81

Compound activity deposited in PubChem BioAssay by SRMLSC.
